Tests used:
[1] = Drug uptake in tumor of SCID mouse xenografted with human UMUC3 cells at 0.47 micromol/kg, iv pretreated with compound followed by light irradiation at a dose of 135 J/cm2 and 75 mW/cm2 measured after 24 hrs by IVIS analysis; format: ADME, organism-based, Neoplasm; details: in vivo, dose 0.47 µmol/kg
Method in brief: (§1)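 Female SCID mice with UMUC3 flank/shoulder tumors, 3 per group. PS in 1% Tween80/5% dextrose given iv at 0.47, 0.25 or 0.125 μmol/kg. Whole-body fluorescence imaging by IVIS at several times after injection; average radiant efficiency measured in tumor, liver and skin.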

[2] = Drug uptake in tumor of SCID mouse xenografted with human UMUC3 cells assessed as drug accumulation by measuring fold decrease to that of liver at 0.47 micromol/kg, iv followed by light irradiation at 665 nm at a dose of 135 J/cm2 and 75 mW/cm2 and measured after 24 hrs by IVIS analysis; format: ADME, organism-based, Neoplasm; details: in vivo; method in brief: as §1
[3] = Drug uptake in human CFSE-stained HN-121 cells assessed as increase in drug retention at 1.6 uM in medium with 10% FBS followed by 48 hrs chase period by inverted fluorescence microscopic analysis; format: ADME, cell-based; details: hn-121, 48 h
[4] = Drug uptake in human HN-166 cells assessed as increase in drug retention retention at 3 uM in medium with 10% FBS incubated for 5 hrs followed by 40 hrs chase period by inverted fluorescence microscopic analysis; format: ADME, cell-based; details: hn-166, 5 h
Method in brief: (§2)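 Five-day co-cultures of HN-143 tumor epithelial cells and HN-166 tumor fibroblasts, both primary head & neck tumor cultures grown on collagen-1 under selective media. PS in 10% FBS medium for 5 h, then 40 h chase without PS. Phase-contrast and fluorescence images taken at 100X with 500 ms exposure; signal normalized to recording time and cell number.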

[5] = Drug uptake in human HN-143 cells assessed as increase in drug retention retention at 3 uM in medium with 10% FBS incubated for 5 hrs followed by 40 hrs chase period by inverted fluorescence microscopic analysis; format: ADME, cell-based; details: hn-143, 5 h; method in brief: as §2
UMUC3 [6] = experiment: Photosensitizing activity in human UMUC3 cells assessed as reduction in cell viability pretreated with compound for 24 hrs followed by light irradiation at 1 J/cm2 and measured after 48 hrs by MTT assay; format: functional, cell-based; details: UMUC3, light or radiation study
Method in brief: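 Cells plated 0.01x10⁶ to 0.05x10⁶ cells/ml and allowed to adhere 24 h before photosensitizer was added, top dose 1600 nM with 2-fold serial dilutions. Plates received no light (0 J/cm²) or 1 J/cm² at 565 mW, 15 cm spot. After 48 h, MTT added for 3 h, formazan solubilized in DMSO and read at 570 nm; IC₅₀ fitted from dose-response.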

UMUC3 [7] = experiment: Photodynamic antitumor activity against human UMUC3 cels xenografted in SCID mouse assessed as cure rate at 0.47 micromol/kg, iv pretreated with compound followed by light irradiation at a dose of 135 J/cm2 and 75 mW/cm2 and measured after 60 days post dose relative to control; format: functional; details: dose 0.47 µmol/kg; time 60 day
Method in brief: (§3)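 UMUC3-bearing female SCID mice given iv PS in 1% Tween80/5% dextrose. Mice restrained and tumors irradiated at 665 nm, 135 J/cm² over 30 min at 75 mW/cm², at the time of maximal tumor uptake. Tumor regrowth measured daily for 60 days; mice euthanized above 400 mm³. Cure plotted as survival curves and compared by log-rank (Mantel-Cox) test.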

[8] = Drug uptake in tumor of SCID mouse xenografted with FaDu cells assessed as drug accumulation by measuring fold increase to that of liver at 0.47 micromol/kg, iv pretreated with compound followed by light irradiation at a dose of 135 J/cm2 and 75 mW/cm2 and measured after 24 hrs by IVIS analysis; format: ADME, organism-based, Neoplasm; details: in vivo, dose 0.47 µmol/kg
Method in brief: (§4)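 Female SCID mice bearing FaDu tumors 4–5 mm in diameter, 3 per group. PS in 1% Tween80/5% dextrose given iv at 0.47, 0.25 or 0.125 μmol/kg. IVIS whole-body fluorescence imaged at several time points; average radiant efficiency measured in tumor, liver and skin.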

[9] = Drug uptake in tumor of SCID mouse xenografted with FaDu cells at 0.47 micromol/kg, iv pretreated with compound followed by light irradiation at a dose of 135 J/cm2 and 75 mW/cm2 and measured at 6 hrs by IVIS analysis; format: ADME, organism-based, Neoplasm; details: in vivo, dose 0.47 µmol/kg; method in brief: as §4
FaDu [10] = experiment: Photodynamic antitumor activity against human FaDu cels xenografted in SCID mouse assessed as cure rate at 0.47 micromol/kg, iv pretreated with compound followed by light irradiation at a dose of 135 J/cm2 and 75 mW/cm2 and measured after 60 days post dose relative to control; format: functional; details: dose 0.47 µmol/kg; time 60 day
Method in brief: (§5)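 FaDu-bearing female SCID mice (5 per group per experiment) given iv PS at 0.47, 0.25 or 0.125 μmol/kg in Tween80/dextrose. Tumors irradiated 24 h post-injection at 665 nm, 135 J/cm², 75 mW/cm². Tumor growth measured daily for 60 days, with euthanasia above 400 mm³. Cure taken as tumor-free at day 60; survival analysed by log-rank test.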

[11] = Drug uptake in human FaDu clone 49 cells assessed as increase in drug retention at 1.6 uM in RPMI medium with 10% FBS followed by 48 hrs chase period by inverted fluorescence microscopic analysis
FaDu [12] = experiment: Photosensitizing activity in human FaDu cells assessed as reduction in cell viability pretreated with compound for 24 hrs followed by light irradiation at 1 J/cm2 and measured after 48 hrs by MTT assay; format: functional, cell-based; details: light or radiation study
Method in brief: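 Cells seeded at 0.01–0.05 x 10⁶ cells/ml; PS added 24 h after plating, top dose 1600 nM with 2-fold serial dilutions. Plates given 0 or 1 J/cm² light. MTT added 48 h later, formazan dissolved in DMSO, absorbance at 570 nm; IC50 from curve fitting.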

[13] = Drug uptake in human HNT1 cells at 3.2 uM incubated for 30 mins in DMEM media with 10% FBS followed by […] in compound-free medium by inverted fluorescence microscopic analysis; format: ADME, cell-based; details: hnt1, 0.5 h, in the assay text read “in serum-free medium” for “in DMEM media with 10% FBS”
Method in brief: (§6)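 Confluent HNT1 cultures (passage 116) given 3.2 μM PS for 30 min in serum-free medium, then 5 h in serum-containing medium with PS, then 15 h chase in serum medium without PS. Fluorescence recorded at 100X with varied camera exposures and quantified digitally; pixel signal normalized to time and cell number.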

[14] = Drug uptake in skin of SCID mouse xenografted with FaDu cells at 0.47 micromol/kg, iv pretreated with compound followed by light irradiation at a dose of 135 J/cm2 and 75 mW/cm2 and measured at 24 hrs by IVIS analysis; format: ADME, organism-based, Skin of body; details: in vivo, dose 0.47 µmol/kg; method in brief: as §4
[15] = Drug uptake in liver of SCID mouse xenografted with FaDu cells at 0.47 micromol/kg, iv pretreated with compound followed by light irradiation at a dose of 135 J/cm2 and 75 mW/cm2 and measured at 24 hrs by IVIS analysis; format: ADME, organism-based; details: in vivo, dose 0.47 µmol/kg; method in brief: as §4
[16] = Drug uptake in human HNT1 cells at 3.2 uM incubated for 30 mins in serum free medium followed by […] in compound-free medium by inverted fluorescence microscopic analysis; format: ADME, cell-based; details: hnt1, 0.5 h; method in brief: as §6
[17] = Drug uptake in tumor of SCID mouse xenografted with FaDu cells at 0.47 micromol/kg, iv pretreated with compound followed by light irradiation at a dose of 135 J/cm2 and 75 mW/cm2 and measured at 24 hrs by IVIS analysis; format: ADME, organism-based, Neoplasm; details: in vivo, dose 0.47 µmol/kg; method in brief: as §4
UMUC3 [18] = experiment: Photodynamic antitumor activity against human UMUC3 cells xenografted in SCID mouse assessed as tumor retention at 0.47 micromol/kg, iv pretreated with compound followed by light irradiation at a dose of 135 J/cm2 and 75 mW/cm2 measured at day 30 post dose relative to control; format: functional; details: dose 0.47 µmol/kg; time 30 day; method in brief: as §3
FaDu [19] = experiment: Photodynamic antitumor activity against human FaDu cels xenografted in SCID mouse assessed as cure rate at 0.47 micromol/kg, iv pretreated with compound followed by light irradiation at a dose of 135 J/cm2 and 75 mW/cm2 and measured at 24 hrs post dose relative to control; format: functional; details: dose 0.47 µmol/kg; method in brief: as §5
[20] = Drug uptake in skin of SCID mouse xenografted with human UMUC3 cells at 0.47 micromol/kg, iv pretreated with compound followed by light irradiation at a dose of 135 J/cm2 and 75 mW/cm2 measured at 24 hrs by IVIS analysis; format: ADME, organism-based, Skin of body; details: in vivo, dose 0.47 µmol/kg; method in brief: as §1
[21] = Drug uptake in liver of SCID mouse xenografted with human UMUC3 cells at 0.47 micromol/kg, iv pretreated with compound followed by light irradiation at a dose of 135 J/cm2 and 75 mW/cm2 measured at 24 hrs by IVIS analysis; format: ADME, organism-based; details: in vivo, dose 0.47 µmol/kg; method in brief: as §1
FaDu [22] = experiment: Photodynamic antitumor activity against human FaDu cells xenografted in SCID mouse assessed as cure rate at 0.47 micromol/kg, iv pretreated with compound followed by light irradiation at a dose of 135 J/cm2 and 75 mW/cm2 measured at 24 hrs relative to control; format: functional; details: dose 0.47 µmol/kg; method in brief: as §5
[23] = Drug uptake in tumor of SCID mouse xenografted with FaDu cells assessed as fold increase at 0.47 micromol/kg, iv pretreated with compound followed by light irradiation at a dose of 135 J/cm2 and 75 mW/cm2 and measured at 24 hrs by IVIS analysis; format: ADME, organism-based, Neoplasm; details: in vivo, dose 0.47 µmol/kg; method in brief: as §4

Drug uptake [1] | Drug uptake [3] | Drug uptake [11] | Drug uptake [14] | Drug uptake [15] | Drug uptake [17] | Structure (SMILES) | IC50 (UMUC3 [6]) [µM] | IC50 (FaDu [12]) [µM] | Activity (FaDu [19]) [%] | further results
Active | Active | Active | – | – | – | CCCCCCOC(C)c1c(C)c2cc3nc(c4c5[nH]c(cc6nc(cc1[nH]2)C(C)=C6CC)c(C)c5C(=O)C4)[C@@H](CCC(=O)NCCCCn1cc(-c2cccc(Nc4ncnc5cc(OCCOC)c(OCCOC)cc45)c2)nn1)[C@@H]3C (stereo not given in full) | 0.0203 | 0.0176 | – | fold change (FC) [2]: 2; Drug uptake [4]: Active; Drug uptake [5]: Active; Activity (UMUC3 [7]): 20%; fold change (FC) [8]: 2; Drug uptake [9]: Active; Activity (FaDu [10]): 40%
Active | – | – | Active | Active | Active | CCCCCCOC(C)c1c(C)c2cc3nc(c4c5[nH]c(cc6nc(cc1[nH]2)C(C)=C6CC)c(C)c5C(=O)C4)[C@@H](CCC(=O)O)[C@@H]3C (stereo not given in full) [HPPH] | 0.0684 | 0.0438 | 30 | Drug uptake [13]: Active; Drug uptake [16]: Active; Activity (UMUC3 [18]): 30%
Active | Active | Active | Active | Active | Active | CCC1=C(C)c2cc3[nH]c(cc4nc(c5c6[nH]c(cc1n2)c(C)c6C(=O)C5)[C@@H](CCC(=O)OC)[C@@H]4C)c(C)c3C(C)OCc1ccc(C#Cc2cccc(Nc3ncnc4cc(OCCOC)c(OCCOC)cc34)c2)cc1 (stereo not given in full) | 0.0209 | 0.0596 | 66 | Drug uptake [20]: Active; Drug uptake [21]: Active; Activity (FaDu [22]): 66%; fold change (FC) [23]: 2
